Bioassay records: PubChem BioAssay, several laboratories
Sampled rows, rich in hits. Any-hit rate of the full collection: about 5.5%.
PostGolgi ctrl – inhibits growth of the yeast control strain. efflux-deficient yeast background strain, growth absorbance A615, 16 h. inhibition, % at 10 µM. 98,000 tested, 5% active
E coli WT exp – E. coli BW25113 growth inhibition, expanded screen | growth inhibition, % at 100 µM | OD600 absorbance | AID 710 | 98,000 tested, 0.15% active;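 active = growth inhibition above about 50% at one test dose, limit read from the data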;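 also: growth measured after 20 h incubation at 37 °C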
tolC growth inh – growth inhibitors of E. coli BW25113 tolC mutant; AID 573; 65,000 tested, 2.2% active; growth inhibition, % at 10 µM (by protocol); OD615;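 active = growth inhibition at or above a cutoff equal to the mean over every tested compound plus 3 SD, cut at about 60% in these data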;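 also: growth measured after 20 h incubation at 37 °C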
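System: E. coli ΔtolC::kan strain BW25113; Buffer or medium: LB broth supplemented with 50 µg/mL kanamycin; Compound: 10 µM final, single dose; Incubation: bacterial growth with compound for 20 h at 37 °C; Signal: A615 absorbance measurement; Evaluation: growth inhibition in percent.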
PLAP act – human PLAP activation; purified PLAP enzyme, luminescent substrate read-out; stronger effect = higher value; activation fold at 20 µM; 96,000 tested, 1.2% active; in the data active = activation fold above about 2
PostGolgi yeast – growth inhibition of a yeast mutant, post-Golgi transport screen | post-Golgi transport phenotypic cell assay | inhibition, % at 10 µM | 98,000 tested, 0.9% active;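 also: yeast cells grown in 1536-well plates; yeast grown about 18 h at 30C before absorbance read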
HePTP inh – inhibitors of human HePTP phosphatase; P35236; inhibition, % at 20 µM; 110,000 tested, 0.64% active; recombinant HePTP phosphatase activity, OD absorbance; in the data active = inhibition above about 50%
Target sequence (P35236 whole entry, looked up): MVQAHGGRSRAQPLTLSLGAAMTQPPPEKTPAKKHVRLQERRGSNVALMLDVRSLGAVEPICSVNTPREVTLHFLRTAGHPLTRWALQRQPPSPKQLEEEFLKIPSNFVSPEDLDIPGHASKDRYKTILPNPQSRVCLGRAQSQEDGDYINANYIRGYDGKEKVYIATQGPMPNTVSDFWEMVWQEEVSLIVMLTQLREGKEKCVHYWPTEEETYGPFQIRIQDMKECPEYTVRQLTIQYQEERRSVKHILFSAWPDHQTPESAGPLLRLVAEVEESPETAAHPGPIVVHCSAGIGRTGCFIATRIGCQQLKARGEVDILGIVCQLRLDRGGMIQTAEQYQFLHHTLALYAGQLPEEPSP
Hits are given with their value; - = inactive; . = not tested or not shown; ! = repeats disagree. Rule as the data show it, unless noted: active = inhibition above about 30%; inactive = the rest.

SMILES	PostGolgi ctrl	E coli WT exp	tolC growth inh	PLAP act	PostGolgi yeast	HePTP inh
O=C(CSc1nc(Nc2ccccc2)nc(N2CCOCC2)n1)N1CCc2ccccc21	54	-	-	-	-	-
CCOC(=O)C1=C(C)NC(=O)NC1c1ccsc1 (stereo not given)	-	-	.	-	-	103.9
CCOC(=O)CSc1cc(CS(=O)c2ccc(Cl)cc2)nc(-c2ccccc2)n1 (stereo not given)	32.0	-	.	-	-	.
Cc1ccc(-c2csc3ncnc(SCC(=O)c4ccc5c(c4)OCCO5)c23)cc1	-	-	.	-	-	.
N#C/C(=N\Nc1cccc(Cl)c1)C(=O)c1ccccc1	84	-	.	-	-	.
COc1cc(NC(=O)Cn2nc([N+](=O)[O-])c(Cl)c2C)cc([N+](=O)[O-])c1	.	.	.	.	.	-
O=C(Nc1cccc(F)c1)C1CCCN1S(=O)(=O)c1cccc2cccnc12 (stereo not given)	-	-	-	-	-	-
Cc1ccccc1-n1c(CSC(=N)N)nc2ccccc2c1=O	-	-	.	2.3	-	.
CC(C)C(=O)NNc1nc2ccccc2s1	-	-	.	-	-	.
N#Cc1c(NC(=O)COC(=O)c2ccc(F)cc2)sc2c1CCC2	36.8	-	.	-	-	.
CC(C)Oc1ccc(C(=O)Nc2nc3ccccc3s2)cc1	.	.	.	.	.	96
CNC(=O)c1sccc1SCc1ccc(Cl)cc1Cl	-	-	.	-	-	.
S=c1[nH]nc(-c2ccncc2)n1Cc1ccccc1	-	-	-	2	-	-
Cc1ccc(S(=O)(=O)N2CCSC2c2ccccc2)cc1 (stereo not given)	.	.	.	.	.	-
CCOC(=O)C1=C(N)Oc2cc(C)n(CCc3ccc(OC)c(OC)c3)c(=O)c2C1c1cccnc1 (stereo not given)	-	-	-	-	-	-
Cc1n[nH]c(C)c1CCc1nc2c3ccccc3nc(SCC(=O)Nc3ccccc3F)n2n1	-	-	.	2.2	-	.
COc1ccccc1/C=C1\C(=O)NC(=O)N(c2ccc(Br)cc2)C1=O	.	.	.	.	.	-
c1ccc(CSc2ncnc3nc[nH]c23)cc1	.	.	.	.	.	-
Cc1cccc(-c2cc3nc4c(c(NCc5ccco5)n3n2)CCCC4)c1	42.3	-	.	-	-	.
COc1ccc(NC(=O)N2c3ccccc3CC2C)cc1OC (stereo not given)	-	-	-	-	-	-
Nc1cc(-c2ccc(Br)cc2)nn1S(=O)(=O)c1cccc2nsnc12	83.1	-	.	-	44.1	.
NC1=NC(c2ccccc2)n2c(nc3ccccc32)N1 (stereo not given)	.	.	.	.	.	-
Nc1nonc1C(=O)NCCNCc1ccccc1OCc1ccccc1F	31.3	-	-	-	-	-
N=c1c2c(-c3ccccc3)c(-c3ccccc3)n(Cc3ccco3)c2ncn1CCN1CCOCC1	-	-	-	-	52	-
CCOC(=O)C1=C(C)Nc2ncnn2C1c1c[nH]c2ccccc12 (stereo not given)	-	-	-	-	-	-
SMILES	PostGolgi ctrl	E coli WT exp	tolC growth inh	PLAP act	PostGolgi yeast	HePTP inh
Cc1cc(NCCCN2CCOCC2)n2ncc(-c3ccc(Cl)cc3)c2n1	31	-	-	-	85	-
Cc1ccc2cc(C=C(C#N)C#N)c(N3CCCCC3)nc2c1	35.5	-	.	-	-	.
Cc1ccc(COn2c(-c3ccc(Cl)cc3Cl)nc3ncccc32)cc1	63.5	-	.	-	-	.
N#C/C(=C/c1cc([N+](=O)[O-])ccc1Cl)C(=O)Nc1cccc(Br)c1	.	.	.	.	.	-
CCOC(=O)c1[nH]cnc1C(=O)Nc1ccc(Br)cc1	.	.	.	.	.	-
CCOC(=O)C(C(=O)Nc1ccc(C)cc1)C1CCCCC1 (stereo not given)	40	-	.	-	-	-
COCCN1C(=O)C(=O)/C(=C(/O)c2cccc(OC)c2)C1c1ccco1 (stereo not given)	32	-	-	-	-	-
O=C(NCCCNCc1ccccc1)c1ccccn1	36.1	-	-	-	-	-
Cc1cc(NC(=O)C2CC(c3ccc(Cl)cc3)=NO2)no1 (stereo not given)	-	-	.	-	-	.
COc1ccc(N2CCN(Cc3nc(N)nc(Nc4ccc(C)c(Cl)c4)n3)CC2)cc1	-	-	-	-	-	-
O=C(c1ccc2ccccc2c1)N1CCN(c2ccc(C(F)(F)F)cn2)CC1	-	-	.	-	-	.
CCSc1ncc(/C=N/Nc2ccc(Cl)cc2)n1C	-	-	.	-	32	.
CCOC(=O)c1nnn(-c2nonc2-n2cccc2)c1CN1CCC(C)CC1	-	-	70	-	-	-
COc1ccc(O)c(CN2CCN(C/C=C/c3ccccc3)CC2)c1	34	-	-	-	42	-
CC(C)=C1C2CCC1C(C(=O)NCCC1=CCCCC1)C2C(=O)O (stereo not given)	.	.	.	.	.	-
Cc1ccc(C(=O)/C=C/c2ccccc2)o1	-	-	.	-	-	.
C/C(=C1\SC(=S)NC1=O)c1cccc([N+](=O)[O-])c1	.	.	.	.	.	-
CCN(CC)S(=O)(=O)c1ccc(NC(=O)CC(NC(C)=O)c2ccccc2)cc1 (stereo not given)	40	-	.	-	-	.
CC(C)Oc1ccc(/C(O)=C2/C(=O)C(=O)N(CCN(C)C)C2c2ccco2)cc1 (stereo not given)	-	-	-	-	41	-
O=C(Nc1sc2c(c1C(=O)NC1CC1)CCCCCC2)c1ccco1	57.3	-	-	-	-	-
CCOc1ccccc1OCCCCN1CCCCC1	.	.	.	.	.	-
C=C(C)CN1CCN(S(=O)(=O)c2ccc3c(c2)Cc2cc(S(=O)(=O)N4CCN(CC(=C)C)CC4)ccc2-3)CC1	.	.	.	.	.	-
CCOc1cc(S(=O)(=O)N2CCN(Cc3ccccc3)CC2)ccc1Br	-	-	63.8	-	-	-
CCCCCSc1nc2c(c(=O)[nH]c(=O)n2C)n1CCc1ccccc1	.	.	-	-	.	-
COc1ccc(N2CCN(C(c3cccs3)C(C)NS(=O)(=O)c3ccccc3)CC2)cc1 (stereo not given)	39	-	-	-	-	-
SMILES	PostGolgi ctrl	E coli WT exp	tolC growth inh	PLAP act	PostGolgi yeast	HePTP inh
CCOc1cc2c3c(c1)C1(C(=O)N3C(C)(C)C=C2C)C(C#N)=C(N)Oc2cc(O)ccc21 (stereo not given)	-	-	-	-	-	-
O=c1/c(=C\c2ccc(OCc3ccc(Cl)cc3Cl)cc2)sc2nc3ccccc3n12	.	.	.	.	.	-
Cn1cccc1C(=O)Nc1nc(-c2ccccn2)cs1	-	-	90	-	-	.
O=C(c1ccco1)N1CCN(c2c(-c3ccccc3)c3cc(Cl)ccc3[nH]c2=O)CC1	-	-	70	-	-	-
O=C(Nc1nc(-c2ccccc2)ns1)c1cccs1	-	-	64	-	-	-
FC(F)C(F)(F)C(F)(F)C(F)(F)c1cc(-c2ccccc2)n[nH]1	46.4	-	-	-	-	-
O=C(c1ccco1)N1CCN=C1SCc1cccnc1	-	-	-	-	30.1	-
O=C1CC(=O)N(c2ccc(Br)cc2)N1	.	.	.	.	.	-
CCOc1ccccc1N1CCN(C(=O)c2cccc([N+](=O)[O-])c2)CC1	.	.	.	.	.	-
FC(F)Sc1ccc(NC(=S)NC2CCCCC2)cc1	-	-	.	-	-	.
O=C1C2C(c3ccccc3)C=CC(c3ccccc3)C2C(=O)N1c1ccncc1 (stereo not given)	34	-	.	-	-	.
Cc1nn(-c2ccccc2)c(C)c1CC(=O)N(c1ccccc1)c1ccccc1	.	.	.	.	.	-
O=C(/C=C/c1ccc(-c2cc(Cl)ccc2Cl)o1)c1ccco1	.	.	.	.	.	60
